Screens: PubChem BioAssay, Sanford-Burnham Center for Chemical Genomics
SENP7 block = SENP7 protease inhibition. recombinant SENP7, Z-RLRGG-aminoluciferin luminescence, 40 min. Q9BQF6. hit rate 1.5% among 330,000. AID 434973. inhibition, % at 5 µM;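 active = inhibition above about 50% at the single test dose, limit read from the data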;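 note: plate controls were DMSO with enzyme for no effect and no enzyme buffer wells for full effect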
SENP8 block-1 = inhibitors of human SENP8 protease. Q96LD8. recombinant SENP8, Nedd8 substrate fluorescence. inhibition, % at 20 µM. hit rate 0.64% among 360,000. AID 602440; in the data active = inhibition mostly above about 40%, no sharp cut-off; inactive = mostly below about 27%
SENP8 block-2 = inhibitors of human SENP8 protease | Q96LD8 | inhibition, % at 10 µM | purified SENP8, Z-RLRGG-aminoluciferin cleavage, luminescence | hit rate 1.2% among 330,000; in the data active = inhibition above about 50%
SENP1 FRET inh = SENP1 (human) catalytic domain inhibition; Q9P0U3; recombinant SENP1 catalytic domain, CyPet-SUMO1-YPet FRET cleavage; inhibition, % at 10 µM; hit rate 0.21% among 360,000; AID 624204;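 active = inhibition at least 30% at 10 µM, raw YFP signal under a set limit, fluorescence ratio 0.5 to 1.5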;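 note: 0% = enzyme with DMSO and 100% = no enzyme wells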
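Assay system: hSENP1 catalytic domain, recombinant. Amount: SENP1 enzyme, 20 pM final. Schedule: 50 min reaction, RT, dark. Technique: FRET, CFP and YFP emission. Control set: no-enzyme wells low, DMSO-plus-enzyme wells high control.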
SENP6 inh = inhibitors of human SENP6 protease. Q9GZR1. Recombinant SENP6 catalytic domain, aminoluciferin luminescence. inhibition, % at 10 µM. hit rate 1.8% among 330,000;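 active = inhibition above about 50% at the single tested dose, limit read from the data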;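 note: plate controls were DMSO wells with enzyme for no effect and DMSO wells lacking enzyme for full effect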
Target sequence (Q9GZR1 628-1112 limits assumed): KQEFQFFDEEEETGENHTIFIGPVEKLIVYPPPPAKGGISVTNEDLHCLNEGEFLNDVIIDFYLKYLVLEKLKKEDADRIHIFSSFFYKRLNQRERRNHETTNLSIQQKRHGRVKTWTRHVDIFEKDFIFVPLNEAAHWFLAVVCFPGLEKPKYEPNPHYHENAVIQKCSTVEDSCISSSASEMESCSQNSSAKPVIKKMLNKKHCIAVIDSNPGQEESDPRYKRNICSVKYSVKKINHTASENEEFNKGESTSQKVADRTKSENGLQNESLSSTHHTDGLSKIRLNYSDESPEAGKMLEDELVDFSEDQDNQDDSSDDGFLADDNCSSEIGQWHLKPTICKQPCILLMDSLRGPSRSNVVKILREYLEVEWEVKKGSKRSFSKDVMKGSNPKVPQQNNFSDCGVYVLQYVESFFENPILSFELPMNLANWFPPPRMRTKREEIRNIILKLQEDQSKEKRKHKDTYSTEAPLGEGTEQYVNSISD
SENP8 inh conf = confirmation of human SENP8 protease inhibitors | shares compounds with SENP8 block-1 | inhibition, % at 25 µM | hit rate 15% among 1,400 | purified SENP8, Nedd8-AMC/pro-Nedd8 cleavage fluorescence, 30 min; in the data active = inhibition mostly above about 39%, no sharp cut-off; inactive = mostly below about 34%
Starred values were filed as active, the others as inactive; · = no result shown; ! = a repeat was not active. Shown are actives, neighbours in structure and some others; about 2.5% of the full set was active somewhere.

SMILES	SENP7 block	SENP8 block-1	SENP8 block-2	SENP1 FRET inh	SENP6 inh	SENP8 inh conf
O=C1CCCCCCCN1Cc1ccccc1	-6.3	14.5	-3.2	-0.8	-14.1	·
O=[N+]([O-])c1ccc(Sc2ccccc2Cl)nc1	-3.4	40.3*	-2.1	-0.1	-11.1	8.4
CCOC(=O)c1nc(NNC(=O)c2ccc([N+](=O)[O-])cc2)sc1C	4.9	41.0*	-1.6	0.4	20.0	2.3
COc1ccccc1CNC(=O)[C@H](C)N1C(=O)N2CCc3c([nH]c4ccccc34)[C@@]2(C)C1=O	-0.1	42.8*	7.5	3.0	-1.6	14.0
COc1cccc2c1C(=O)c1c(O)c3c(c(O)c1C2=O)C[C@@](O)(C(C)=O)C[C@@H]3O[C@H]1C[C@H](N)[C@H](O)[C@H](C)O1	·	33.2	·	103.3	·	·
CCc1ccc(-c2cc(C(=O)O)c3ccccc3n2)s1	0.4	-292.2	10.6	-25.9	5.9	·
Cc1nc2c3cc(F)ccc3n(Cc3ccc(F)cc3)c2s1	-1.4	-9.7	-3.3	-21.2	9.3	·
Fc1ccc(CSc2ccc(-c3cccs3)nn2)cc1	12.0	14.9	-13.7	3.2	-17.5	·
COc1ccccc1/C=C/c1nc2ccccc2c(=O)o1	·	-165.0	·	-2.2	·	·
CC1(C)Cc2cccc(OCC(=O)OCC(=O)Nc3cccc(S(N)(=O)=O)c3)c2O1	0.5	40.5*	-3.6	2.3	-14.7	7.5
O=C(CNc1cccc([N+](=O)[O-])c1)N/N=C/c1ccc([N+](=O)[O-])o1	4.3	40.1*	8.3	-2.8	1.8	22.5
COc1ccc(C2CC3(CC(C)(C)NC(SC)=N3)Oc3cc(O)cc(C)c32)cc1 (centres undefined)	3.7	44.2*	-9.7	0.4	6.0	9.3
O=C(Cc1cc(=O)[nH][nH]1)N/N=C/c1c(Cl)cccc1Cl	-3.6	44.5*!	4.0	2.3	11.1	19.1
N#CC(c1ccc(Cl)nn1)c1ccccc1Cl (centres undefined)	5.0	40.8*	3.0	2.3	-7.9	8.9
COc1ccc(-c2coc3c(C(=O)Nc4cccnc4)cccc23)c(C)c1	·	-6.4	·	1.0	·	·
Cc1[nH]n(-c2ccc(F)cc2)c(=O)c1/C=N/c1sc2c(c1C#N)CCCC2	7.7	47.8*	8.5	1.2	10.7	22.6
CN(CC(=O)Nc1ccc(OC(F)(F)F)cc1)C(=O)Cc1cccs1	-4.7	-0.9	-13.8	-7.8	4.7	·
CC(C)NC(=O)c1ccc(CN2CCc3ccccc3C2)cc1	2.3	44.0*	7.6	-1.7	-7.9	6.8
Cc1ccc(S(=O)(=O)N2C[C@]3(O)C[C@@H]4C(=O)N(c5ccccc5)C(=O)[C@@H]4C[C@]3(OC(=O)Nc3cccs3)C2)cc1	·	5.7	·	1.9	·	·
Cc1cc(C)c2nc(NNC(=O)c3ccc(S(=O)(=O)N4CCc5ccccc5C4)cc3)sc2c1	4.2	-2.0	4.7	19.1	3.7	·
CCc1noc(C)c1C(=O)Nc1nc2c(C)cccc2s1	6.0	-70.1	2.5	-1.0	29.8	·
Cc1ccc(S(=O)(=O)N(C)C)cc1NC(=O)CCc1ccccc1	-0.9	10.9	6.7	-0.3	-2.2	·
Nn1cnnc1N/N=C/c1ccc(Cl)c([N+](=O)[O-])c1	-3.6	65.6*	-6.9	1.5	-7.8	63.8*
O=C(CCN1CCN(c2ccccc2)CC1)N/N=C/c1ccc([N+](=O)[O-])o1	4.1	55.1*	8.2	-1.9	21.0	38.6
CS(=O)c1ccccc1-c1nc(-c2ccc(Cl)cc2)no1 (centres undefined)	-2.1	10.5	2.1	2.9	-5.2	·
CCCCC[n+]1ccn(-c2nc3ccccc3nc2[N-]S(=O)(=O)c2ccc(C)cc2)c1	1.2	-483.0	1.2	-20.6	0.2	·
COC(=O)CCCC1=CC2=CC(=O)C(C)(OC(=O)c3cccs3)C(=O)C2=CN1C1CCCC1 (centres undefined)	3.1	45.6*	9.3	-15.5	7.5	49.1*
CCc1ccccc1N1C(=O)C2CC(C)=C(C)CC2C1=O (centres undefined)	-0.2	40.8*	0.2	3.2	-18.9	3.3
CC1(C)CC(=O)C(N=Nc2cccc([N+](=O)[O-])c2)=C(O)C1	45.2	20.4	16.2	-3.4	25.3	·
C/C(=N\NC(=O)c1[nH]c2c([N+](=O)[O-])cc(C)cc2c1-c1ccccc1)c1cccnc1	3.8	60.3*	3.3	2.3	-7.7	13.1
